Test results: the M2OR odorant receptor database

Columns and labels:
Settings in all cases: stereoisomer not certain
[1] = target: T1, OR13C2 (Homo sapiens) (UniProt Q8NGS9)
T1 sequence (whole entry): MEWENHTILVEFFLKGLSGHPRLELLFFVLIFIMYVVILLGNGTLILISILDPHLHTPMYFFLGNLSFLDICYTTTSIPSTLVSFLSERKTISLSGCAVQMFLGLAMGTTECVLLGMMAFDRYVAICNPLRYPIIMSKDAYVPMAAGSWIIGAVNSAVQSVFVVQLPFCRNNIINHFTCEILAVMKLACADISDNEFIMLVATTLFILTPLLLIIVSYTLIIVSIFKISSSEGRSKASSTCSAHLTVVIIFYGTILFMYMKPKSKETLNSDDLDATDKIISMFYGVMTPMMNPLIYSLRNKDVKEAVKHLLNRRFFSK
Procedure, shortened: (§1)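 Transient luciferase assays in mammalian cell lines were common, though methods varied by source. The values come from published papers and their supplementary material, with extra details from the original authors when needed. Responsive refers to a measured signal the original authors judged statistically different from baseline, and non-responsive (inactive) to the remainder.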

[2] = target: T2, OR13C3 (Homo sapiens) (UniProt Q8NGS6)
T2 sequence (whole entry): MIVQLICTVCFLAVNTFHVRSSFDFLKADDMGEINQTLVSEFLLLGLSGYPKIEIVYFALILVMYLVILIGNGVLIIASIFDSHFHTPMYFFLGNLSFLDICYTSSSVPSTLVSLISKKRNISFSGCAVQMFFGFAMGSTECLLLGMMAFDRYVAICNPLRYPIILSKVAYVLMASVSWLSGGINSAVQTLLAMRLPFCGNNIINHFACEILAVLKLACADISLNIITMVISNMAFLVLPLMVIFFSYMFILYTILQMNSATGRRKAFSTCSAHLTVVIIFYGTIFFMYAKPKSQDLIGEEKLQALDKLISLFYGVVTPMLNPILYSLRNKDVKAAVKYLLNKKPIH
Procedure, shortened: as §1

[3] = target: T3, OR13C4 (Homo sapiens) (UniProt Q8NGS5)
T3 sequence (whole entry): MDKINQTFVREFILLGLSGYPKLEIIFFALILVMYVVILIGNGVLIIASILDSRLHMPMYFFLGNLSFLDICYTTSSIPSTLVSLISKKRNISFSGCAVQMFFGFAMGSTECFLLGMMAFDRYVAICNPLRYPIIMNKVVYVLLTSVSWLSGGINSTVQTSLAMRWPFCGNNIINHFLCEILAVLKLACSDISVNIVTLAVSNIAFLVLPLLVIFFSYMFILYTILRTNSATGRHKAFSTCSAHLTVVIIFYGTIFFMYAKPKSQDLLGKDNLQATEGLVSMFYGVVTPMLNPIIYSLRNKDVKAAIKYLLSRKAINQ
Procedure, shortened: as §1

[4] = target: T4, OR13C5 (Homo sapiens) (UniProt Q8NGS8)
T4 sequence (whole entry): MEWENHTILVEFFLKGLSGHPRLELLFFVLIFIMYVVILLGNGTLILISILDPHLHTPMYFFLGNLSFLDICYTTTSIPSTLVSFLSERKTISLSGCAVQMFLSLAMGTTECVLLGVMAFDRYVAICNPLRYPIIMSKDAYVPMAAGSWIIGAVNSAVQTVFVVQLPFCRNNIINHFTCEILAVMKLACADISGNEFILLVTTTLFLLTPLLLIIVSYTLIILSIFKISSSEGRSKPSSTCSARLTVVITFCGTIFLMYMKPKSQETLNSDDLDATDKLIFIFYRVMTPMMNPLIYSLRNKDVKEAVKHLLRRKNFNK
Procedure, shortened: as §1

[5] = target: OR13C7 (Homo sapiens) (UniProt P0DN81)
Procedure, shortened: as §1

[6] = target: T5, OR13C8 (Homo sapiens) (UniProt Q8NGS7)
T5 sequence (whole entry): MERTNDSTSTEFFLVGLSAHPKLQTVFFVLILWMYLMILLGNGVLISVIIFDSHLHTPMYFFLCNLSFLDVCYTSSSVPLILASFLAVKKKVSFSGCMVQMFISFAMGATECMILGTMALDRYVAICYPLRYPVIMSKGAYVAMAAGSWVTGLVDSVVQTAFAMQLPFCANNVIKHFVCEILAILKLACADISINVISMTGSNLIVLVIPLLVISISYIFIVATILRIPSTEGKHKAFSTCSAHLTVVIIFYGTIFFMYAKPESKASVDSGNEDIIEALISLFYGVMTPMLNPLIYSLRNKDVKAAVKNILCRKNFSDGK
Procedure, shortened: as §1

[7] = target: T6, OR13C9 (Homo sapiens) (UniProt Q8NGT0)
T6 sequence (whole entry): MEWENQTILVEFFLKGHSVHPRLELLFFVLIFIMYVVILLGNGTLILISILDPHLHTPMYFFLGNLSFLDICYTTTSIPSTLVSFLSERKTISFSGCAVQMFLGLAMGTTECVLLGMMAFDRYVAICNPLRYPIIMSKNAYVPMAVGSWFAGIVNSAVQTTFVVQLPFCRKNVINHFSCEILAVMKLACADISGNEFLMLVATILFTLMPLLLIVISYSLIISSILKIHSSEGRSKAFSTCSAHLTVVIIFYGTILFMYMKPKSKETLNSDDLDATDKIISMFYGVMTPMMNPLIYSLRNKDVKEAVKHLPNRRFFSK
Procedure, shortened: as §1

[8] = target: T7, OR13D1 (Homo sapiens) (UniProt Q8NGV5)
T7 sequence (whole entry): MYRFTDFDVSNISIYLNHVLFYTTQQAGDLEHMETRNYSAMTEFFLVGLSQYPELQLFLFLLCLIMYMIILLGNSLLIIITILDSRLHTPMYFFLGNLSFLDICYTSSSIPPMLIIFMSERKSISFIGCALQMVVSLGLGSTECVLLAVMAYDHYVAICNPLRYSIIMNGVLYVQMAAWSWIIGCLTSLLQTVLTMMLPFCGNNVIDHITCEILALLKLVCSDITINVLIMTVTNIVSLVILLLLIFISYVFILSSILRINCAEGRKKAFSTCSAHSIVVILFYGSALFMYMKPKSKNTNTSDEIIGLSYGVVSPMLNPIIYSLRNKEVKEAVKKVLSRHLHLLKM
Procedure, shortened: as §1

[9] = target: T8, OR13F1 (Homo sapiens) (UniProt Q8NGS4)
T8 sequence (whole entry): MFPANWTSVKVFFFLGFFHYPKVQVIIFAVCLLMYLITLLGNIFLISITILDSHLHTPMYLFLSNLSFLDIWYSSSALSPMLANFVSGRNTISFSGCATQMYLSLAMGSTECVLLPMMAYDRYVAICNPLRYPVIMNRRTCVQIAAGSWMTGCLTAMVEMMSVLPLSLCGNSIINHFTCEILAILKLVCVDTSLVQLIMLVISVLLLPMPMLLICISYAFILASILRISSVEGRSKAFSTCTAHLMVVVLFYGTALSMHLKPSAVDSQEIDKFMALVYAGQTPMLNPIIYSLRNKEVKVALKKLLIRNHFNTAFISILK
Procedure, shortened: as §1

[10] = target: T9, OR13G1 (Homo sapiens) (UniProt Q8NGZ3)
T9 sequence (whole entry): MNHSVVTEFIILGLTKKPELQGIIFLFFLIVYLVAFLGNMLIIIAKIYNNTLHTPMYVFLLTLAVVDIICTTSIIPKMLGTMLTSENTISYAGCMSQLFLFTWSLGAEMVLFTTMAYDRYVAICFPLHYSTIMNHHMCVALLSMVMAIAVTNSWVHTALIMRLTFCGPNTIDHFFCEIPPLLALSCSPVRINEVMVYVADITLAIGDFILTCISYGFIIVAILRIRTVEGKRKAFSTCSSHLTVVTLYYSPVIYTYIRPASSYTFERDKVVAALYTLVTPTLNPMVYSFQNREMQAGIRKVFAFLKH
Procedure, shortened: as §1

[11] = target: T10, OR13H1 (Homo sapiens) (UniProt Q8NG92)
T10 sequence (whole entry): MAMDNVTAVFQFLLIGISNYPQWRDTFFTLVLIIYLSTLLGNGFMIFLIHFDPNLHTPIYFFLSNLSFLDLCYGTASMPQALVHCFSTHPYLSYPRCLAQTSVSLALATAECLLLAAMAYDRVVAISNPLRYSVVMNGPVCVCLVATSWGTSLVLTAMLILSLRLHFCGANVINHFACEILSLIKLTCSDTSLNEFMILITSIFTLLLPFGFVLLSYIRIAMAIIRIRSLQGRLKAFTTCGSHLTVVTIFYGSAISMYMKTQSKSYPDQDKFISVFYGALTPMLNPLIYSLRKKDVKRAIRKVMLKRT
Procedure, shortened: as §1

[12] = target: T11, OR13J1 (Homo sapiens) (UniProt Q8NGT2)
T11 sequence (whole entry): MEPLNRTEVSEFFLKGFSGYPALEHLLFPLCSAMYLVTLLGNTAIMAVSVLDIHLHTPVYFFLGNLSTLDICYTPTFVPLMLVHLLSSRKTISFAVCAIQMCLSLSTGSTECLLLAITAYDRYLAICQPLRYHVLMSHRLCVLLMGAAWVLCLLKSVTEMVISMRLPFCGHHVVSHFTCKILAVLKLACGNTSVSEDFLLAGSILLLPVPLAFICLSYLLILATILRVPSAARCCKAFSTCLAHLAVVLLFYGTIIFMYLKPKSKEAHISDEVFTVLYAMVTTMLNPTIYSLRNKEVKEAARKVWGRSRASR
Procedure, shortened: as §1

[13] = target: T12, OR14A16 (Homo sapiens) (UniProt Q8NHC5)
T12 sequence (whole entry): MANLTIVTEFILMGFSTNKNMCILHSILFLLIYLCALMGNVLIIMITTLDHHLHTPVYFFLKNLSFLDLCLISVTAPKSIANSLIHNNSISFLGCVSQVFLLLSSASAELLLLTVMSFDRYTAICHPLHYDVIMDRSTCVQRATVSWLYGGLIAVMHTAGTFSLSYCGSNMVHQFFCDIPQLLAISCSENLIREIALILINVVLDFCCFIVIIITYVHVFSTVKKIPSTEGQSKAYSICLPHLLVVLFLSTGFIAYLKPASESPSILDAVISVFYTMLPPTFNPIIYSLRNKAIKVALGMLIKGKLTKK
Procedure, shortened: as §1

[14] = target: T13, OR14A2 (Homo sapiens) (UniProt Q96R54)
T13 sequence (whole entry): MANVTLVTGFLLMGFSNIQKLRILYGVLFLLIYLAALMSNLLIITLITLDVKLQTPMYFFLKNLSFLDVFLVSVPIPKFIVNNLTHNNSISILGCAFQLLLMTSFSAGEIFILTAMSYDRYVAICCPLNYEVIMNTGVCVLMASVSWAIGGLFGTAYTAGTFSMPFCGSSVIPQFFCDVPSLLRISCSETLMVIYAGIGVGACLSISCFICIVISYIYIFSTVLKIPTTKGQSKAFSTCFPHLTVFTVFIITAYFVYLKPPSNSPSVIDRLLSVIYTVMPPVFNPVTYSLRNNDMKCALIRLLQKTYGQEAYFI
Procedure, shortened: as §1

[15] = target: T14, OR14C36 (Homo sapiens) (UniProt Q8NHC7)
T14 sequence (whole entry): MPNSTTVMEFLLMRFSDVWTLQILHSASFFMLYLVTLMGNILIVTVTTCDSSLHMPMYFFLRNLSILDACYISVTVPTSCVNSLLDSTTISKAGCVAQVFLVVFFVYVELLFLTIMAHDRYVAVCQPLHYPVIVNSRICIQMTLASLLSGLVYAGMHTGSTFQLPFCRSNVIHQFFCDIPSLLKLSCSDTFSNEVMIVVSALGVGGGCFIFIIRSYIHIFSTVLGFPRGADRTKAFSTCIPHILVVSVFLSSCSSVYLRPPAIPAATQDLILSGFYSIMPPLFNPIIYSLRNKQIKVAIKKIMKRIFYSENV
Procedure, shortened: as §1

[16] = target: T15, OR14I1 (Homo sapiens) (UniProt A6ND48)
T15 sequence (whole entry): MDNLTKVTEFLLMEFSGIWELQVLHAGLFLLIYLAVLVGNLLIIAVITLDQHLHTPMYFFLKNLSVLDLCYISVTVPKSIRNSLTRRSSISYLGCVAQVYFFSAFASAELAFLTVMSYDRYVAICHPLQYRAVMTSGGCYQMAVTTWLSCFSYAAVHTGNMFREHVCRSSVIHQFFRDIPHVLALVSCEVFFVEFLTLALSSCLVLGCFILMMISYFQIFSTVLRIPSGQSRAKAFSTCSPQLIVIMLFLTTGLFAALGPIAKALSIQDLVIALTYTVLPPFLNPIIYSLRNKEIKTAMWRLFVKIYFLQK
Procedure, shortened: as §1

[17] = target: T16, OR14J1 (Homo sapiens) (UniProt Q9UGF5)
T16 sequence (whole entry): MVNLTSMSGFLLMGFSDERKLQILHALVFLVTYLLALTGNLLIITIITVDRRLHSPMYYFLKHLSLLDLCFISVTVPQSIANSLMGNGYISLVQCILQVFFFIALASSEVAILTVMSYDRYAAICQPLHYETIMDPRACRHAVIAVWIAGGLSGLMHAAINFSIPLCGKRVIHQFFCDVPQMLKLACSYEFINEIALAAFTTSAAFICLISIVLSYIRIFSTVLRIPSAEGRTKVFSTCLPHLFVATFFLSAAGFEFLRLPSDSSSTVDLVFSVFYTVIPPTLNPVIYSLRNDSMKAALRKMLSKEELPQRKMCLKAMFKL
Procedure, shortened: as §1

[18] = target: T17, OR14K1 (Homo sapiens) (UniProt Q8NGZ2)
T17 sequence (whole entry): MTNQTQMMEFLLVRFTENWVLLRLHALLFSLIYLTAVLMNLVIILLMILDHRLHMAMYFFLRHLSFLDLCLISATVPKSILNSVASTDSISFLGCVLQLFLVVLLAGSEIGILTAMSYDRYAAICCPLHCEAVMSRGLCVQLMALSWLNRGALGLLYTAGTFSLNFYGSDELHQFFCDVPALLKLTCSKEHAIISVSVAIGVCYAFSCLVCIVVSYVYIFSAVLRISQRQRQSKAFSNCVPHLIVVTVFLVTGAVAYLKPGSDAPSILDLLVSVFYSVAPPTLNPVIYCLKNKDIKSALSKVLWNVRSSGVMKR
Procedure, shortened: as §1

[19] = target: T18, OR1A1 (Homo sapiens) (UniProt Q9P1Q5)
T18 sequence (whole entry): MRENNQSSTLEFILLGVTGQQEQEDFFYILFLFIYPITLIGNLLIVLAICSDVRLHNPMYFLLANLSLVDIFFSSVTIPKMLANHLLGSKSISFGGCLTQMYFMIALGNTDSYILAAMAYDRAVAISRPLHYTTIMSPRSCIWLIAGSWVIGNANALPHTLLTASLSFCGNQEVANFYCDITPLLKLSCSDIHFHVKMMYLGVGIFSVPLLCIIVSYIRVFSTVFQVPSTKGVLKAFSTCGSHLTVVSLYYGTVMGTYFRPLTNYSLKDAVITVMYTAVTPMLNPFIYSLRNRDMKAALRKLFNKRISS
Procedure, shortened: as §1

Measured: odorant receptor agonist call;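 further: active if original authors judged signal statistically different from baseline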

Sequence of OR13C7 (Homo sapiens) (P0DN81 whole entry): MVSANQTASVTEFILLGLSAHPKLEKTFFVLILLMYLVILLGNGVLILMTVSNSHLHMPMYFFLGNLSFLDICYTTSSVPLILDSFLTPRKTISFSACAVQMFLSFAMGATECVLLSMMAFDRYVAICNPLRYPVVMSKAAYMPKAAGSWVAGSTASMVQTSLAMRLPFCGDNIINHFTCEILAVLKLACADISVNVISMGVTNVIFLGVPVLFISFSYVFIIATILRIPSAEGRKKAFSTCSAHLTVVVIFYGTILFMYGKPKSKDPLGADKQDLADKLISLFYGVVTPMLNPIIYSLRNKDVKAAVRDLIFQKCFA

CC(=O)c1c(C)c([N+](=O)[O-])c(C(C)(C)C)c([N+](=O)[O-])c1C
inactive: all assays above

CC1=C(O)C(=O)OC1C (stereo not drawn)
not listed: [5]
inactive: all other assays above

CCC(C)C(=O)OC (stereo not drawn)
inactive: [19]
